pEC50: −log10 of the molar value.
Assays:
[1] = Therapeutic index, ratio of TD50 for human HG23 cells to ED50 for Norovirus; type: cell-based; conditions: read-out: Ratio TD50/ED50
Procedure, shortened: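 TI was taken as TD50 over ED50, both measured in HG23 replicon cells. For ED50, one-day-old cells at 80-90% confluence were treated with 0 (mock, DMSO) to 10 µM, and replicon genome levels were quantified by real-time qRT-PCR at 48 h. For TD50, cells were treated with 0 to 200 µM and read with a cytotoxicity kit at 48 h.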

[2] = Cytotoxicity against human HG23 cells after 48 hrs; type: cell-based; conditions: read-out: TD50
Procedure, shortened: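 HG23 cells (Norwalk virus replicon-harboring) were exposed to a concentration series from 0 (mock, DMSO) to 200 µM. Viability was read with a commercial cell cytotoxicity assay kit after 48 h of treatment, and the median toxic dose (TD50) was calculated from it.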

Norovirus = test: Antiviral activity against Norovirus infected in human HG23 cells assessed as inhibition of viral replication after 24 hrs by RT-PCR analysis; type: functional; conditions: HG23, 24 h, read-out: ED50 (the source's name)
Procedure, shortened: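 Norwalk virus replicon-bearing HG23 cells were used one day after seeding, at 80-90% confluence. They were exposed to a range of compound concentrations from 0 (DMSO mock) to 10 µM. NV genome levels were quantified by real-time qRT-PCR. ED50 was taken as the concentration that lowered NV genome levels by 50%.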

Cc1cc2c(c(=O)o1)C=C1CC[C@H](C(C)CNC(=O)c3ccnc4ccccc34)C[C@@H]1O2 (stereo not given in full)
selectivity ratio [1]: 18.8 | CC50 at 48 h [2]: 104 µM | pEC50 (Norovirus): 5.26

Cc1cc2c(c(=O)o1)C=C1CC[C@H](C(C)CNCc3ccc4ncccc4c3)C[C@@H]1O2 (stereo not given in full)
pEC50 (Norovirus): 5.09

Cc1cc(CNCC(C)[C@H]2CCC3=Cc4c(cc(C)oc4=O)O[C@H]3C2)c2ccccc2n1 (mixture of isomers)
pEC50 (Norovirus): 5.09

CC(=O)OCc1cc(CNCC(C)[C@H]2CCC3=Cc4c(cc(C)oc4=O)O[C@H]3C2)c2ccccc2n1 (mixture of isomers)
pEC50 (Norovirus): 5.01

Cc1cc2c(c(=O)o1)C=C1CC[C@H](C(C)CNCc3cc(CO)nc4ccccc34)C[C@@H]1O2 (mixture of isomers)
pEC50 (Norovirus): 5.02

Cc1cc2c(c(=O)o1)C=C1CC[C@H](C(C)CNCc3cc(C4OCOCO4)nc4ccccc34)C[C@@H]1O2 (mixture of isomers)
pEC50 (Norovirus): 5.08

Cc1cc2c(c(=O)o1)C=C1CC[C@H](C(C)CNCc3cc(C)c4ccccc4n3)C[C@@H]1O2 (mixture of isomers)
selectivity ratio [1]: > 40 | CC50 at 48 h [2]: > 200 µM | pEC50 (Norovirus): 5.28

Cc1ccc2nccc(CNCC(C)[C@H]3CCC4=Cc5c(cc(C)oc5=O)O[C@H]4C3)c2c1 (mixture of isomers)
selectivity ratio [1]: 18 | CC50 at 48 h [2]: 61.2 µM | pEC50 (Norovirus): 5.47

Cc1ccc2nc(CNCC(C)[C@H]3CCC4=Cc5c(cc(C)oc5=O)O[C@H]4C3)ccc2c1 (mixture of isomers)
selectivity ratio [1]: 10.3 | CC50 at 48 h [2]: 83.7 µM | pEC50 (Norovirus): 5.09

Cc1cc2c(c(=O)o1)C=C1CC[C@H](C(C)CNCc3ccnc4c3ccc3ccccc34)C[C@@H]1O2 (mixture of isomers)
selectivity ratio [1]: > 40 | CC50 at 48 h [2]: > 200 µM | pEC50 (Norovirus): 5.28

Cc1cc2c(c(=O)o1)C=C1CC[C@H](C(C)CN)C[C@@H]1O2 (mixture of isomers)
CC50 at 48 h [2]: > 200 µM | pEC50 (Norovirus): < 5.00

Cc1cc2c(c(=O)o1)C=C1CC[C@H](C(C)CNCc3cccnc3)C[C@@H]1O2 (mixture of isomers)
selectivity ratio [1]: > 50 | CC50 at 48 h [2]: > 200 µM | pEC50 (Norovirus): 5.39

Cc1cc2c(c(=O)o1)C=C1CC[C@H](C(C)CNCc3ccncc3)C[C@@H]1O2 (mixture of isomers)
pEC50 (Norovirus): 5.02

Cc1cc2c(c(=O)o1)C=C1CC[C@H](C(C)CNCc3ccc4ccccc4n3)C[C@@H]1O2 (mixture of isomers)
selectivity ratio [1]: > 58.8 | CC50 at 48 h [2]: > 200 µM | pEC50 (Norovirus): 5.47

Cc1cc2c(c(=O)o1)C=C1CC[C@H](C(C)CNCc3ccnc4ccccc34)C[C@@H]1O2 (mixture of isomers)
selectivity ratio [1]: 40.2 | CC50 at 48 h [2]: 96.4 µM | pEC50 (Norovirus): 5.62

Cc1cc2c(c(=O)o1)C=C1CC[C@H](C(C)CNCc3cccc4cccnc34)C[C@@H]1O2 (mixture of isomers)
selectivity ratio [1]: > 16 | CC50 at 48 h [2]: > 160 µM | pEC50 (Norovirus): < 5.00

Reference: ChEMBL document CHEMBL2021817, “Synthesis and anti-norovirus activity of pyranobenzopyrone compounds” (Bioorg Med Chem Lett, 2012)
